In ChEMBL document CHEMBL1275519, “In vivo pharmacodynamics of ceftobiprole against multiple bacterial pathogens in murine thigh and lung infection models” (Antimicrob Agents Chemother, 2008):
In brackets after ≈: the same amount, converted by molar mass.

Key:
[1] = T>MIC in Streptococcus pneumoniae CDC 673 infected CD1 neutropenic mouse at 2-log kill dose of 29 mg/kg, sc administered every 6 hrs; type: functional; details: route subcutaneous
[2] = Cmax in CD1 neutropenic mouse with bacterial infection in thigh at 160 mg/kg, sc; type: ADME, organism-based; design: dose 160 mg/kg, route subcutaneous; details: in vivo
Summary of the method: (§1)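 Neutropenic thigh-infected mice (cyclophosphamide i.p. 150 mg/kg day −4, 100 mg/kg day −1) given single s.c. ceftobiprole medocaril doses; two groups of three mice per dose bled retro-orbitally at 0.5–6 h, each animal 3–4 times. Total serum drug measured by agar diffusion bioassay with E. coli NIH-J (linear 0.25–256 μg/ml). Cmax, t1/2 and AUC from one-compartment model.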

[3] = T>MIC in Streptococcus pneumoniae MNO-418 infected CD1 neutropenic mouse at 2-log kill dose of 0.624 mg/kg, sc administered every 6 hrs; type: functional; details: route subcutaneous
Streptococcus pneumoniae [4] = test: Antimicrobial activity against Streptococcus pneumoniae CDC 1293 by broth dilution method; type: functional
Summary of the method: (§2)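 Ceftobiprole MIC determined by CLSI (NCCLS) broth microdilution.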

Streptococcus pneumoniae [5] = test: Antimicrobial activity against Streptococcus pneumoniae MNO-418 by broth dilution method; type: functional
Summary of the method: (§3)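 Ceftobiprole MIC by broth microdilution per Clinical and Laboratory Standards Institute (formerly NCCLS) methods, using ceftobiprole standard powder.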

[6] = T>MIC in Staphylococcus aureus ATCC 33591 infected CD1 neutropenic mouse at 2-log kill dose of 15.3 mg/kg, sc administered every 6 hrs; type: functional; details: route subcutaneous
[7] = T>MIC in methicillin-resistant Staphylococcus aureus 12248 infected CD1 neutropenic mouse at 2-log kill dose of 50.5 mg/kg, sc administered every 6 hrs; type: functional; details: route subcutaneous
Staphylococcus aureus [8] = test: Antimicrobial activity against methicillin-resistant Staphylococcus aureus WIS-1 by broth dilution method; type: functional; summary of the method: as §3
[9] = T>MIC in Streptococcus pneumoniae MNO-418 infected CD1 neutropenic mouse at static dose of 0.238 mg/kg, sc administered every 6 hrs; type: functional; details: route subcutaneous
Summary of the method: (§4)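 Neutropenic mice (cyclophosphamide i.p. 150 and 100 mg/kg, 4 and 1 days pre-infection) given 0.1 ml thigh inoculum (1:10 dilution of 10^8 CFU/ml), then treated from 2 h post-infection for 24 h with s.c. ceftobiprole medocaril (0.010–160 mg/kg) at varied intervals. Thigh CFU plated from homogenates. Static dose came from a sigmoid Hill model, and T>MIC was estimated from mouse PK and MIC.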

[10] = AUC in CD1 neutropenic mouse with bacterial infection in thigh at 40 mg/kg, sc; type: ADME, organism-based; design: dose 40 mg/kg, route subcutaneous; details: plasma; summary of the method: as §1
[11] = T>MIC in Streptococcus pneumoniae CDC 673 infected CD1 neutropenic mouse at static dose of 6.68 mg/kg, sc administered every 6 hrs; type: functional; details: route subcutaneous; summary of the method: as §4
Staphylococcus aureus [12] = test: Antimicrobial activity against methicillin-resistant Staphylococcus aureus 12248 by broth dilution method; type: functional; summary of the method: as §3
[13] = T>MIC in Streptococcus pneumoniae CDC 1329 infected CD1 neutropenic mouse at static dose of 2.93 mg/kg, sc administered every 6 hrs; type: functional; details: route subcutaneous; summary of the method: as §4
[14] = T>MIC in Streptococcus pneumoniae CDC 1329 infected CD1 neutropenic mouse at 2-log kill dose of 5.51 mg/kg, sc administered every 6 hrs; type: functional; details: route subcutaneous
Staphylococcus aureus [15] = test: Antimicrobial activity against Staphylococcus aureus ATCC 29213 by broth dilution method; type: functional; summary of the method: as §3
Streptococcus pneumoniae [16] = test: Antimicrobial activity against Streptococcus pneumoniae CDC 1329 by broth dilution method; type: functional; summary of the method: as §2
Streptococcus pneumoniae [17] = test: Antimicrobial activity against Streptococcus pneumoniae CDC 145 by broth dilution method; type: functional; summary of the method: as §2
[18] = T>MIC in methicillin-resistant Staphylococcus aureus 11888 infected CD1 neutropenic mouse at static dose of 22.6 mg/kg, sc administered every 6 hrs; type: functional; details: route subcutaneous
Staphylococcus aureus [19] = test: Antimicrobial activity against Staphylococcus aureus ATCC 22923 by broth dilution method; type: functional; summary of the method: as §3
[20] = T>MIC in Enterobacter cloacae 4567 infected CD1 neutropenic mouse at static dose of 3.28 mg/kg, sc administered every 3 hrs; type: functional; details: route subcutaneous; summary of the method: as §4
[21] = T>MIC in Enterobacter cloacae 4567 infected CD1 neutropenic mouse at 2-log kill dose of 4.67 mg/kg, sc administered every 3 hrs; type: functional; details: route subcutaneous
[22] = T>MIC in methicillin-resistant Staphylococcus aureus 11888 infected CD1 neutropenic mouse at 2-log kill dose of 40.2 mg/kg, sc administered every 6 hrs; type: functional; details: route subcutaneous
[23] = T>MIC in Enterobacter cloacae 2249 infected CD1 neutropenic mouse at 2-log kill dose of 155 mg/kg, sc administered every 3 hrs; type: functional; details: route subcutaneous
Enterobacter cloacae = test: Antimicrobial activity against Enterobacter cloacae 4567 by broth dilution method; type: functional; summary of the method: as §2
[24] = T>MIC in Klebsiella pneumoniae infected CD1 neutropenic mouse at 2-log kill dose of 43.8 mg/kg, sc administered every 6 hrs; type: functional; details: route subcutaneous
[25] = T>MIC in Streptococcus pneumoniae CDC 1293 infected CD1 neutropenic mouse at static dose of 2.72 mg/kg, sc administered every 6 hrs; type: functional; details: route subcutaneous; summary of the method: as §4
[26] = Cmax in CD1 neutropenic mouse with bacterial infection in thigh at 40 mg/kg, sc; type: ADME, organism-based; design: dose 40 mg/kg, route subcutaneous; details: in vivo; summary of the method: as §1
Staphylococcus aureus [27] = test: Antimicrobial activity against Staphylococcus aureus ATCC Smith by broth dilution method; type: functional; summary of the method: as §3
Staphylococcus aureus [28] = test: Antimicrobial activity against Staphylococcus aureus ATCC 33591 by broth dilution method; type: functional; summary of the method: as §3
[29] = T>MIC in Streptococcus pneumoniae CDC-145 infected CD1 neutropenic mouse at 2-log kill dose of 3.27 mg/kg, sc administered every 6 hrs; type: functional; details: route subcutaneous
Staphylococcus aureus [30] = test: Antimicrobial activity against methicillin-resistant Staphylococcus aureus 22115 by broth dilution method; type: functional; summary of the method: as §3
Pseudomonas aeruginosa = test: Antimicrobial activity against Pseudomonas aeruginosa ATCC 27853 by broth dilution method; type: functional; summary of the method: as §3
Streptococcus pneumoniae [31] = test: Antimicrobial activity against Streptococcus pneumoniae ATCC 10813 by broth dilution method; type: functional; summary of the method: as §2

## Nc1nc(/C(=N/O)C(=O)N[C@@H]2C(=O)N3C(C(=O)O)=C(/C=C4\CCN([C@@H]5CCNC5)C4=O)CS[C@H]23)ns1 [CEFTOBIPROLE]
[1]
  fT>MIC: 29.7%
[2]
  Cmax: 144 µg/mL
[3]
  fT>MIC: 31.8%
Streptococcus pneumoniae [4]
  MIC: 0.5 µg/mL (≈ 0.935 µM)
Streptococcus pneumoniae [5]
  MIC: 0.015 µg/mL (≈ 0.0281 µM)
[6]
  fT>MIC: 24.4%
[7]
  fT>MIC: 31.6%
Staphylococcus aureus [8]
  MIC: 1 µg/mL (≈ 1.87 µM)
[9]
  fT>MIC: 21.3%
[10]
  AUC: 27800 ng·h/mL
[11]
  fT>MIC: 18.5%
Staphylococcus aureus [12]
  MIC: 2 µg/mL (≈ 3.74 µM)
[13]
  fT>MIC: 22.2%
[14]
  fT>MIC: 27%
Staphylococcus aureus [15]
  MIC: 0.5 µg/mL (≈ 0.935 µM)
Streptococcus pneumoniae [16]
  MIC: 0.25 µg/mL (≈ 0.468 µM)
Streptococcus pneumoniae [17]
  MIC: 0.25 µg/mL (≈ 0.468 µM)
[18]
  fT>MIC: 22.5%
Staphylococcus aureus [19]
  MIC: 0.5 µg/mL (≈ 0.935 µM)
[20]
  fT>MIC: 35.6%
[21]
  fT>MIC: 40.9%
[22]
  fT>MIC: 27.4%
[23]
  fT>MIC: 100%
Enterobacter cloacae
  MIC: 0.5 µg/mL (≈ 0.935 µM)
[24]
  fT>MIC: 59.2%
[25]
  fT>MIC: 16.3%
[26]
  Cmax: 31.2 µg/mL
Staphylococcus aureus [27]
  MIC: 0.5 µg/mL (≈ 0.935 µM)
Staphylococcus aureus [28]
  MIC: 1 µg/mL (≈ 1.87 µM)
[29]
  fT>MIC: 23%
Staphylococcus aureus [30]
  MIC: 1 µg/mL (≈ 1.87 µM)
Pseudomonas aeruginosa
  MIC: 2 µg/mL (≈ 3.74 µM)
Streptococcus pneumoniae [31]
  MIC: 0.03 µg/mL (≈ 0.0561 µM)
